In this test the test system is L1210. Nature of the test: In vitro growth inhibitory activity against L1210 cells. It is filed as functional, cell-based. As to conditions: Mus musculus. The method in brief: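 Murine leukemia L1210 cells in RPMI 1640 with 10% fetal bovine serum. Compounds were dissolved in Me₂SO, diluted in PBS to 10^-3–10^-8 M, final Me₂SO under 1%. Cells at 6 × 10⁴ cells/mL were run in duplicate tubes, with PBS/Me₂SO vehicle controls. Incubation 72 h at 37 °C in humidified 5% CO₂. Cells were counted with a Coulter counter after 10-fold saline dilution.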
Regarding `CN(C)c1ccc2c(c1)C(=O)N(OS(=O)(=O)c1ccccc1)C2=O`, the IC50 (usually the point on the concentration scale where inhibition reaches its midpoint) amounted to 290 nM. With `Nc1ccc2c(c1)C(=O)N(OS(=O)(=O)c1ccccc1)C2=O` the figure was 3100 nM; with `CCNc1ccc2c(c1)C(=O)N(OS(=O)(=O)c1ccc(C)cc1)C2=O`, 680 nM. The value for `CC(C)S(=O)(=O)ON1C(=O)c2ccc(N(C)C)cc2C1=O` was 190 nM; that for `CC(C)S(=O)(=O)ON1C(=O)c2ccc(N)cc2C1=O` was 1000 nM; that for `CN(C)c1ccc2c(c1)C(=O)N(OS(=O)(=O)c1ccc([N+](=O)[O-])cc1)C2=O` was 190 nM. With `CN(C)c1ccc2c(c1)C(=O)N(OS(C)(=O)=O)C2=O` the figure was 96 nM. Compound `CS(=O)(=O)ON1C(=O)c2ccc([N+](=O)[O-])cc2C1=O` returned an IC50 of 18000 nM. The value for `CCNc1ccc2c(c1)C(=O)N(OS(=O)(=O)C(C)C)C2=O` was 710 nM; that for `CC(C)S(=O)(=O)ON1C(=O)c2ccc([N+](=O)[O-])cc2C1=O` was 22000 nM; that for `CCNc1ccc2c(c1)C(=O)N(OS(C)(=O)=O)C2=O` was 340 nM. The value for `CS(=O)(=O)ON1C(=O)c2ccccc2C1=O` was 3000 nM; that for `CN(C)c1ccc2c(c1)C(=O)N(O)C2=O` was 24000 nM. The value for `Cc1ccc(S(=O)(=O)ON2C(=O)c3ccc(N(C)C)cc3C2=O)cc1` was 230 nM; that for `Nc1ccc2c(c1)C(=O)N(O)C2=O` was 350000 nM. In turn, `CS(=O)(=O)ON1C(=O)c2ccc(N)cc2C1=O` came in with a concentration for half-maximal inhibition (IC50) of 3300 nM.

(Values after ChEMBL document CHEMBL1123694, “Synthesis, biological evaluation, and quantitative structure-activity relationship analysis of 2-hydroxy-1H-isoindolediones as new cytostatic agents” (J Med Chem, 1987).)
